Source: ChEMBL document CHEMBL1134679, “Exploiting subsite S1 of trypsin-like serine proteases for selectivity: potent and selective inhibitors of urokinase-type plasminogen activator” (J Med Chem, 2001)
pKi: −log10 of the molar value.

Assays:
Prothrombin = Prothrombin (Homo sapiens, UniProt P00734); assay: The compound was tested for inhibition of human thrombin
Plasma kallikrein = Plasma kallikrein (Homo sapiens, UniProt P03952); assay: The compound was tested for inhibition of human p-kallikrein
[1] = molecular target: Tissue-type plasminogen activator (Homo sapiens, UniProt P00750); assay: The compound was tested for inhibition of human tissue plasminogen activator
Coagulation factor VII = molecular target: T1, Coagulation factor VII (Homo sapiens, UniProt P08709); assay: The compound was tested for inhibition of human coagulation factor VII
T1 sequence (P08709 whole entry): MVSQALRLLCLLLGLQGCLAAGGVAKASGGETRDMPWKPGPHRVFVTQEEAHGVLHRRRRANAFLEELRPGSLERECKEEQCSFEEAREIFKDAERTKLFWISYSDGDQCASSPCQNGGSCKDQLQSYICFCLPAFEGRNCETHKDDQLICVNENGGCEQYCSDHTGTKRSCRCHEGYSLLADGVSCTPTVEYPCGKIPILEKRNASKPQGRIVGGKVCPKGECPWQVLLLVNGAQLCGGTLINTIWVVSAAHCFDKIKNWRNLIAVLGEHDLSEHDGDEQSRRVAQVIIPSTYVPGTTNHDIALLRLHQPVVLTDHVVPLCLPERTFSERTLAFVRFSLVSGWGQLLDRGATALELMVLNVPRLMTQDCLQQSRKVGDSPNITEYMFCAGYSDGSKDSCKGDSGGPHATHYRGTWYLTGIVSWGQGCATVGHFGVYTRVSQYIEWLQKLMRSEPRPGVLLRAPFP

Trypsin = Trypsin (Homo sapiens, UniProt P07477+P07478+P35030); assay: The compound was tested for inhibition of human trypsin; assay type: protein assay
[2] = molecular target: Urokinase-type plasminogen activator (Homo sapiens, UniProt P00749); assay: The compound was tested for inhibition of human urokinase type plasminogen activator (microPa)
Coagulation factor X = Coagulation factor X (Homo sapiens, UniProt P00742); assay: Binding affinity against human coagulation factor X
[3] = Volume of distribution in Sprague-Dawley Rat (Wt 286) was determined after iv administration at a dose of 1 mg/kg; assay type: ADME, organism-based; set-up: dose 1 mg/kg, route intravenous; settings: in vivo, read-out: Vc
How it was run: (§1)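 Male Sprague-Dawley rats, three per group, received a single IV tail-vein bolus in 40% PEG400/H2O (1 or 2 mg/mL). Jugular blood was drawn into heparin at several times up to 24 h. Plasma was held at −80 °C, then assayed by LC-MS/MS against standard curves of 1–10000 ng/mL (LOQ 6 ng/mL). Parameters are mean ± SD; AUC runs 0 to infinity; volume of distribution is central compartment.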

[4] = terminal half-life in Sprague-Dawley Rat (Wt 286) was determined after iv administration at a dose of 1 mg/kg; assay type: ADME, organism-based; set-up: dose 1 mg/kg, route intravenous; settings: in vivo; how it was run: as §1
[5] = Volume of distribution at steady state in Sprague-Dawley Rat (Wt 286) was determined after iv administration at a dose of 1 mg/kg; assay type: ADME, organism-based; set-up: dose 1 mg/kg, route intravenous; settings: in vivo, read-out: Vss; how it was run: as §1
[6] = mean residence time in Sprague-Dawley Rat (Wt 286) was determined after iv administration at a dose of 1 mg/kg; assay type: ADME, organism-based; set-up: dose 1 mg/kg, route intravenous; settings: in vivo; how it was run: as §1
Rattus norvegicus [7] = assay: Area undercurve in Sprague-Dawley Rat (Wt 286) was determined after iv administration at a dose of 1 mg/kg; assay type: ADME, organism-based; set-up: dose 1 mg/kg, route intravenous; settings: in vivo; how it was run: as §1
[8] = Plasma clearance of compound in Sprague-Dawley Rat (Wt 286) was determined after iv administration at a dose of 1 mg/kg; assay type: ADME, organism-based; set-up: dose 1 mg/kg, route intravenous; settings: read-out: Clp; how it was run: as §1
Rattus norvegicus [9] = assay: Integrated area under the plasma concentration in Sprague-Dawley Rat (Wt 294) was determined after iv administration at a dose of 2 mg/kg; assay type: ADME, organism-based; set-up: dose 2 mg/kg, route intravenous; settings: in vivo; how it was run: as §1
[10] = Volume of distribution in Sprague-Dawley Rat (Wt 294) was determined after iv administration at a dose of 2 mg/kg; assay type: ADME, organism-based; set-up: dose 2 mg/kg, route intravenous; settings: in vivo, read-out: Vc; how it was run: as §1
[11] = terminal half-life in Sprague-Dawley Rat (Wt 294) was determined after iv administration at a dose of 2 mg/kg; assay type: ADME, organism-based; set-up: dose 2 mg/kg, route intravenous; settings: in vivo; how it was run: as §1
[12] = Mean residence time of compound in Sprague-Dawley Rat (Wt 294) was determined after iv administration at a dose of 2 mg/kg; assay type: ADME, organism-based; set-up: dose 2 mg/kg, route intravenous; settings: in vivo; how it was run: as §1
[13] = Plasma clearance of compound in Sprague-Dawley Rat (Wt 294) was determined after iv administration at a dose of 2 mg/kg; assay type: ADME, organism-based; set-up: dose 2 mg/kg, route intravenous; settings: read-out: Clp; how it was run: as §1
[14] = Volume of distribution at steady state in Sprague-Dawley Rat (Wt 294) was determined after iv administration at a dose of 2 mg/kg; assay type: ADME, organism-based; set-up: dose 2 mg/kg, route intravenous; settings: in vivo, read-out: Vss; how it was run: as §1

Coagulation factor X, sequence (P00742 41-179 limits assumed): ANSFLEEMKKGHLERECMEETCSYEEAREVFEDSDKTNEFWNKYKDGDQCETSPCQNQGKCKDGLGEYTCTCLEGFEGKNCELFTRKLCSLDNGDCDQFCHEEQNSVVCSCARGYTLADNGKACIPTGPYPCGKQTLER
Coagulation factor X, sequence (P00742 235-488 limits assumed): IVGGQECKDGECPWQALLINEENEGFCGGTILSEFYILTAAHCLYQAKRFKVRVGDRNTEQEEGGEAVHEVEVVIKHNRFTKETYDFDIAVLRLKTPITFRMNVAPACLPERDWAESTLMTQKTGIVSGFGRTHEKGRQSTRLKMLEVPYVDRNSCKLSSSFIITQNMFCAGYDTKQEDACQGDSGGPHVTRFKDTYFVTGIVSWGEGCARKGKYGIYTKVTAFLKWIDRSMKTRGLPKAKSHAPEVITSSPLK
Plasma kallikrein, sequence (P03952 20-390 limits assumed): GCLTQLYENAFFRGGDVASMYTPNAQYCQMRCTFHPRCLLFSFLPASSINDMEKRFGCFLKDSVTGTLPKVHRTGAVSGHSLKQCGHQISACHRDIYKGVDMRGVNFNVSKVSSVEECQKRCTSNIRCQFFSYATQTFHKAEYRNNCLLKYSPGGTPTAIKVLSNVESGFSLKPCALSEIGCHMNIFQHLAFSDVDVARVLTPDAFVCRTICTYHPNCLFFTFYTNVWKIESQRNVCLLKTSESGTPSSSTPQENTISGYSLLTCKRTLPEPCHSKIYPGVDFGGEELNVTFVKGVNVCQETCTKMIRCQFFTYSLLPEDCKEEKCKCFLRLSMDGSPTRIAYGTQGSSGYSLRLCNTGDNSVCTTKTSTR
Plasma kallikrein, sequence (P03952 391-638 limits assumed): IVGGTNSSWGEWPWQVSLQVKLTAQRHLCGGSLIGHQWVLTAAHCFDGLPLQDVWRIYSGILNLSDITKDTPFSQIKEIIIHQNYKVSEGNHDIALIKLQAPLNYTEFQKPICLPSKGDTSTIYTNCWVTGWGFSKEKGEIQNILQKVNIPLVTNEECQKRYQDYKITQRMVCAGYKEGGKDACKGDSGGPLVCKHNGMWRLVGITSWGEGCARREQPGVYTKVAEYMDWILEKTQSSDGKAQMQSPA
Tissue-type plasminogen activator, sequence (P00750 whole entry): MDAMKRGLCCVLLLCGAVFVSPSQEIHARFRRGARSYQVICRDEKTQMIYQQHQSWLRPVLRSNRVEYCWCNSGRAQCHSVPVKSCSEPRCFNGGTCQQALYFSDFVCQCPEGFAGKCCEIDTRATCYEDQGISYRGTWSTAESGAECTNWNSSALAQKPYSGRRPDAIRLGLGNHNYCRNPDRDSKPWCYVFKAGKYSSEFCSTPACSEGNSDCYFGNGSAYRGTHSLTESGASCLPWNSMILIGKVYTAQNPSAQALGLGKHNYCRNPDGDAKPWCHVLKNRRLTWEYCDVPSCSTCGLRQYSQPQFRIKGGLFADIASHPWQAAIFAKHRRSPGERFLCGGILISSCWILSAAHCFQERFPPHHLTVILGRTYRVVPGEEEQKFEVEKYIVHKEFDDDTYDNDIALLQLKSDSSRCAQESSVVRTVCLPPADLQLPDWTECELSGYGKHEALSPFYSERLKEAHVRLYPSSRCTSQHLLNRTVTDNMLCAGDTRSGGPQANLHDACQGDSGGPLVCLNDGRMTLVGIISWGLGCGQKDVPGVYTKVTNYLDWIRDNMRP

Row | Structure (SMILES) | pKi (Prothrombin) | pKi (Plasma kallikrein) | pKi (Coagulation factor VII) | Ki (Trypsin) | pKi [2] | pKi (Coagulation factor X) | also measured
1 | Cc1cc2[nH]c(-c3cccc(-c4ccccc4)c3O)cc2cc1C(=N)N | < 4.12 | 5.32 | 5.15 | 1.6 µM | 7.00 | < 4.12 | pKi [1]: 4.41
2 | N=C(N)c1ccc2[nH]c(-c3cccc(-c4ccccc4)c3O)cc2c1Cl | 4.19 | 5.89 | 5.26 | 4.7 µM | 6.31 | 5.28 | pKi [1]: 5.48
3 | N=C(N)c1ccc2[nH]c(-c3cccc(-c4ccccc4)c3O)cc2c1 |  | 8.72 | 6.80 | 0.13 µM |  |  | Vd [3]: 1.56 L/kg; half-life [4]: 1.7 h; Vd [5]: 11.9 L/kg; MRT [6]: 1.77 h; AUC (Rattus norvegicus [7]): 0.4 µM·h; clearance [8]: 121 mL/min/kg
4 | COc1cc2[nH]c(-c3cccc(-c4ccccc4)c3O)cc2cc1C(=N)N | < 4.12 | 6.22 | 4.80 | 14 µM | 6.44 | 4.59 | 
5 | N=C(N)c1cc2cc(-c3cccc(-c4ccccc4)c3O)[nH]c2cc1O | < 4.12 | 5.89 | < 4.12 | 50 µM |  | < 4.12 | 
6 | N=C(N)c1cc2cc(-c3cccc(-c4ccccc4)c3O)[nH]c2cc1Cl |  |  |  |  |  |  | AUC (Rattus norvegicus [9]): 1.42 µM·h; Vd [10]: 0.346 L/kg; half-life [11]: 3.15 h; MRT [12]: 2.17 h; clearance [13]: 59 mL/min/kg; Vd [14]: 7.7 L/kg
7 | N=C(N)c1cc2cc(-c3cccc(-c4ccccc4)c3O)[nH]c2cc1F | 5.12 | 6.96 | 6.12 | 1.1 µM |  |  | 
